Test results reported in ChEMBL document CHEMBL3588757, “Structure-based design, synthesis and biological testing of piperazine-linked bis-epipodophyllotoxin etoposide analogs” (Bioorg Med Chem, 2015).

Tests used:
Format in all cases: functional
[1] = tested on: NCI-H460; assay: Cytotoxicity against human NCI-H460 cells assessed as cell growth at 0.005 uM by SRB assay; settings: read-out: Activity
[2] = tested on: BT-549; assay: Cytotoxicity against human BT549 cells assessed as cell growth at 5 uM by SRB assay; settings: read-out: Activity
[3] = Cytotoxicity against human Hs578T cells assessed as cell growth at 50 uM by SRB assay; settings: Hs-578T, read-out: Activity
In short: (§1)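 Measured in the NCI-60 human tumour cell line panel using five-dose testing. Growth was recorded at each dose for each cell line, and a GI50 was derived for each line.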

[4] = tested on: MOLT-4; assay: Cytotoxicity against human MOLT4 cells assessed as cell growth at 0.05 uM by SRB assay; settings: read-out: Activity
[5] = Cytotoxicity against human NCI-ADR-RES cells assessed as cell growth at 0.005 uM by SRB assay; settings: read-out: Activity
[6] = tested on: HOP-62; assay: Cytotoxicity against human HOP62 cells assessed as cell growth at 0.5 uM by SRB assay; settings: read-out: Activity; in short: as §1
[7] = tested on: SNB-19; assay: Cytotoxicity against human SNB19 cells assessed as cell growth at 50 uM by SRB assay; settings: read-out: Activity
[8] = tested on: RXF 393; assay: Cytotoxicity against human RXF393 cells assessed as cell growth at 0.5 uM by SRB assay; settings: read-out: Activity
[9] = tested on: SNB-19; assay: Cytotoxicity against human SNB19 cells assessed as cell growth at 0.05 uM by SRB assay; settings: read-out: Activity
[10] = tested on: UO-31; assay: Cytotoxicity against human UO31 cells assessed as cell growth at 0.5 uM by SRB assay; settings: read-out: Activity
[11] = tested on: UO-31; assay: Cytotoxicity against human UO31 cells assessed as cell growth at 0.05 uM by SRB assay; settings: read-out: Activity
[12] = tested on: MDA-MB-435; assay: Cytotoxicity against human MDA-MB-435 cells assessed as cell growth at 5 uM by SRB assay; settings: read-out: Activity
[13] = tested on: IGROV-1; assay: Cytotoxicity against human IGROV1 cells by SRB assay
In short: (§2)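 NCI-60 panel screen; 5-dose testing giving GI50 per cell line, plus a single 10 µM one-dose test. Method details not given beyond the NCI screen.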

[14] = tested on: TK-10; assay: Cytotoxicity against human TK10 cells assessed as cell growth at 0.5 uM by SRB assay; settings: read-out: Activity
[15] = tested on: SK-MEL-5; assay: Cytotoxicity against human SK-MEL-5 cells assessed as cell growth at 0.5 uM by SRB assay; settings: read-out: Activity
[16] = tested on: RPMI-8226; assay: Cytotoxicity against human RPMI8226 cells assessed as cell growth at 0.5 uM by SRB assay; settings: read-out: Activity
[17] = tested on: HOP-92; assay: Cytotoxicity against human HOP92 cells by SRB assay; in short: as §1
[18] = tested on: MDA-MB-468; assay: Cytotoxicity against human MDA-MB-468 cells assessed as cell growth at 0.05 uM by SRB assay; settings: read-out: Activity
[19] = tested on: NCI-H322M; assay: Cytotoxicity against human NCI-H322M cells assessed as cell growth at 0.05 uM by SRB assay; settings: read-out: Activity
[20] = tested on: HCC 2998; assay: Cytotoxicity against human HCC2998 cells assessed as cell growth at 0.5 uM by SRB assay; settings: read-out: Activity; in short: as §1
[21] = tested on: DU-145; assay: Cytotoxicity against human DU145 cells assessed as cell growth at 0.5 uM by SRB assay; settings: read-out: Activity; in short: as §1
[22] = tested on: HCT-116; assay: Cytotoxicity against human HCT116 cells by SRB assay; in short: as §1
[23] = tested on: DU-145; assay: Cytotoxicity against human DU145 cells assessed as cell growth at 0.005 uM by SRB assay; settings: read-out: Activity
[24] = tested on: OVCAR-5; assay: Cytotoxicity against human OVCAR5 cells assessed as cell growth at 0.005 uM by SRB assay; settings: read-out: Activity
[25] = tested on: MDA-MB-468; assay: Cytotoxicity against human MDA-MB-468 cells assessed as cell growth at 0.005 uM by SRB assay; settings: read-out: Activity
[26] = tested on: SF-539; assay: Cytotoxicity against human SF539 cells assessed as cell growth at 0.5 uM by SRB assay; settings: read-out: Activity
[27] = tested on: OVCAR-3; assay: Cytotoxicity against human OVCAR3 cells assessed as cell growth at 0.05 uM by SRB assay; settings: read-out: Activity
[28] = tested on: 786-0; assay: Cytotoxicity against human 786-0 cells assessed as cell growth at 5 uM by SRB assay; settings: read-out: Activity
[29] = tested on: UO-31; assay: Cytotoxicity against human UO31 cells assessed as cell growth at 50 uM by SRB assay; settings: read-out: Activity
[30] = tested on: SNB-75; assay: Cytotoxicity against human SNB75 cells assessed as cell growth at 5 uM by SRB assay; settings: read-out: Activity
[31] = tested on: COLO 205; assay: Cytotoxicity against human COLO205 cells assessed as cell growth at 0.005 uM by SRB assay; settings: read-out: Activity
[32] = tested on: A549; assay: Cytotoxicity against human A549/ATCC cells assessed as cell growth at 50 uM by SRB assay; settings: read-out: Activity
[33] = tested on: LOX IMVI; assay: Cytotoxicity against human LOXIMVI cells assessed as cell growth at 0.5 uM by SRB assay; settings: read-out: Activity
[34] = tested on: DU-145; assay: Cytotoxicity against human DU145 cells assessed as cell growth at 50 uM by SRB assay; settings: read-out: Activity; in short: as §1
[35] = tested on: OVCAR-8; assay: Cytotoxicity against human OVCAR8 cells assessed as cell growth at 50 uM by SRB assay; settings: read-out: Activity
[36] = tested on: OVCAR-3; assay: Cytotoxicity against human OVCAR3 cells by SRB assay; in short: as §2
[37] = tested on: ACHN; assay: Cytotoxicity against human ACHN cells assessed as cell growth at 0.05 uM by SRB assay; settings: read-out: Activity
[38] = tested on: HL-60(TB); assay: Cytotoxicity against human HL-60(TB) cells assessed as cell growth at 5 uM by SRB assay; settings: read-out: Activity; in short: as §1
[39] = tested on: UO-31; assay: Cytotoxicity against human UO31 cells assessed as cell growth at 0.005 uM by SRB assay; settings: read-out: Activity
[40] = tested on: UACC-62; assay: Cytotoxicity against human UACC62 cells assessed as cell growth at 5 uM by SRB assay; settings: read-out: Activity
[41] = tested on: HOP-62; assay: Cytotoxicity against human HOP62 cells assessed as cell growth at 50 uM by SRB assay; settings: read-out: Activity; in short: as §1
[42] = tested on: SF-295; assay: Cytotoxicity against human SF295 cells assessed as cell growth at 0.5 uM by SRB assay; settings: read-out: Activity
[43] = tested on: NCI-H23; assay: Cytotoxicity against human NCI-H23 cells assessed as cell growth at 0.005 uM by SRB assay; settings: read-out: Activity
[44] = tested on: NCI-H226; assay: Cytotoxicity against human NCI-H226 cells assessed as cell growth at 5 uM by SRB assay; settings: read-out: Activity
[45] = tested on: SF-295; assay: Cytotoxicity against human SF295 cells assessed as cell growth at 50 uM by SRB assay; settings: read-out: Activity
[46] = read-out: LC50 (the source's name)
[47] = read-out: pLC50 (the source's name) (converted)

For COc1cc([C@@H]2c3cc4c(cc3[C@@H](NC(=O)CN3CCN(CCCCCCCCCCN5CCN(CC(=O)N[C@@H]6c7cc8c(cc7[C@@H](c7cc(OC)c(O)c(OC)c7)[C@H]7C(=O)OC[C@@H]76)OCO8)CC5)CC3)[C@H]3COC(=O)[C@H]23)OCO4)cc(OC)c1O, the growth at 0.005 µM [1] was 91%, the growth at 5 µM [2] was -66% and the growth at 50 µM [3] was -22%. The growth at 0.05 µM [4] was 67%, the growth at 0.005 µM [5] was 97% and the growth at 0.5 µM [6] was 23%. For the same compound, the growth at 50 µM [7] was -92%, the growth at 0.5 µM [8] was 71% and the growth at 0.05 µM [9] was 93%. It also gave a growth at 0.5 µM [10] of 76%, a growth at 0.05 µM [11] of 85% and a growth at 5 µM [12] of -60%. The GI50 ([13]; read-out: GI50) was 0.36 µM, the CC50 [13, 46] was greater than 50 µM and the TGI ([13]; read-out: TGI) was 7.59 µM. The GI50 ([13]; read-out: pGI50 (converted)) was 0.363 µM, the CC50 [13, 47] was greater than 50.1 µM and the TGI ([13]; read-out: pTGI (converted)) was 7.59 µM. It also gave a growth at 0.5 µM [14] of 96%, a growth at 0.5 µM [15] of 83% and a growth at 0.5 µM [16] of -2%. For the same compound, the GI50 ([17]; read-out: GI50) was 0.14 µM, the CC50 [17, 46] was greater than 50 µM and the TGI ([17]; read-out: TGI) was 2.58 µM. The GI50 ([17]; read-out: pGI50 (converted)) was 0.141 µM, the CC50 [17, 47] was greater than 50.1 µM and the TGI ([17]; read-out: pTGI (converted)) was 2.57 µM. It also gave a growth at 0.05 µM [18] of 99%, a growth at 0.05 µM [19] of 92% and a growth at 0.5 µM [20] of 61%. It also gave a growth at 0.5 µM [21] of 22%, a GI50 ([22]; read-out: GI50) of 1 µM and a CC50 [22, 46] of 46.5 µM. The TGI ([22]; read-out: TGI) was 3.46 µM, the GI50 ([22]; read-out: pGI50 (converted)) was 1 µM and the CC50 [22, 47] was 46.8 µM. The TGI ([22]; read-out: pTGI (converted)) was 3.47 µM, the growth at 0.005 µM [23] was 99% and the growth at 0.005 µM [24] was 95%. It also gave a growth at 0.005 µM [25] of 95%, a growth at 0.5 µM [26] of 13% and a growth at 0.05 µM [27] of 73%. The growth at 5 µM [28] was -13%, the growth at 50 µM [29] was -100% and the growth at 5 µM [30] was -12%. For the same compound, the growth at 0.005 µM [31] was 90%, the growth at 50 µM [32] was -41% and the growth at 0.5 µM [33] was 21%. For the same compound, the growth at 50 µM [34] was -100%, the growth at 50 µM [35] was -19% and the GI50 ([36]; read-out: GI50) was 1.81 µM. The CC50 [36, 46] was 49.9 µM, the TGI ([36]; read-out: TGI) was 13.8 µM and the GI50 ([36]; read-out: pGI50 (converted)) was 1.82 µM. It also gave a CC50 [36, 47] of 50.1 µM, a TGI ([36]; read-out: pTGI (converted)) of 13.8 µM and a growth at 0.05 µM [37] of 88%. The growth at 5 µM [38] was -44%, the growth at 0.005 µM [39] was 86% and the growth at 5 µM [40] was 65%. The growth at 50 µM [41] was -20%, the growth at 0.5 µM [42] was 61% and the growth at 0.005 µM [43] was 95%. The growth at 5 µM [44] was 35% and the growth at 50 µM [45] was -44%.
